Experimental data: the EternaBench riboswitch data

System: MS2 coat protein
Test: apparent Kd, MS2 coat protein; higher = weaker binding; RNA-MaP array; FMN 200 µM where present
Procedure, shortened: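 Green signal from SNAP-549-labelled MS2 coat protein was normalised to red-channel RNA signal and to the median Fmax of control clusters. The protein was titrated from 0.7 or 1.5 nM, doubling to 3 µM, without and then with constant ligand, over designs transcribed by stalled E. coli RNA polymerase on Illumina sequencing-chip clusters, in 100 mM Tris-HCl pH 7.5, 80 mM KCl, 4 mM MgCl2, BSA, DTT, yeast tRNA and Tween-20. The apparent Kd is the median of filtered per-cluster binding-curve fits.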

[1] = designed as: ON switch for flavin mononucleotide, no ligand
[2] = ligand present: flavin mononucleotide, designed as: ON switch for flavin mononucleotide
[3] = designed as: OFF switch for flavin mononucleotide, no ligand
[4] = ligand present: flavin mononucleotide, designed as: OFF switch for flavin mononucleotide

| Sequence | apparent Kd [1] | apparent Kd [2] | apparent Kd [3] | apparent Kd [4] |
| --- | --- | --- | --- | --- |
| GUAGCAUAGUCAGGAUAUUCAUAUAAUAAAUAAACAUGAGGAUCACCCAUGUGGCGAAAGCCUUGGGAGAAGGGACAAUGCUAC | 1210 nM | 90.2 nM |  |  |
| ACAUGAGGAUCACCCAUGUUGCGAGUAGAAGGCUAUAAGAAACGGGAUGAAGAAAUCCACGCAAUAGAGGAUAUACGAAUUGGA | 12.1 nM | 7.78 nM |  |  |
| AGUAUGUACGCAGGAUAUACAUGAGGAUCACCCAUGUGGAACAGUGUAGUGCUAGUUGAUCCUCAGUAGAAGGGCGGUCGAAUA |  |  | 62.5 nM | 91.6 nM |
| CUUUCGUGAGGAUAUGUGGCUUCGAUCGUAAAAUCGAGGCUACAGAAGGCACAUGAGGAUCACCCAUGUUCCUC |  |  | 36.2 nM | 528 nM |
| CCAGCGUGUGUGAGGAUAUGCUGGUCCUUGGAUCAGCAGAAGGCACAUGAGGAUCACCCAUGUGAGGACGUUGG |  |  | 22.4 nM | 94.5 nM |
| AAAGGAUCAGGAUAUGCGUGGAAAAAGUGUAUUCAAAAAAAACAUGAGGAUCACCCAUGUAGAAGGGAUCCAAA |  |  | 182 nM | 657 nM |
| UUUGGGUCAGGAUAUUGUUAGUUUAGUUGUUUGUAUUAGUUCGAGAAGGGACAUGAGGAUCACCCAUGUGGUUA |  |  | 70.5 nM | 77.5 nM |
| GUCAGCUCGUGAGGAUAUACAUGAGGAUCACCCAUGUGAUCAAUAGCAGCUUCGGCUGCAUACAUGUAGAAGGCACGAGCUGAU |  |  | 43.1 nM | 62.9 nM |
| CCUAUACAUGAGGAUCACCCAUGUCAGGAUAUAGAAAGCCGCGGAAUAGGACACGGCACUAGAAGGGACUGGCU |  |  | 29.7 nM | 36.1 nM |
| CAGGGUCGUAUUCAGCCCGUCCACAUGAGGAUCACCCAUGUCAAGGAUAUAGCUUAAAAUACAAACUAGAAGGUGACGCUGGGU |  |  | 21.7 nM | 83.8 nM |
| AAGAAGUCAGGAUAUCCAUGGCGGCACUUGCGUGGUGGCGUGGAGAAGGGACAUGAGGAUCACCCAUGUAAAGU |  |  | 49 nM | 44.6 nM |
| AAAUCUUACGAAGGAUAUACAAACAUGAGGAUCACCCAUGUGUGUUUCGUGUAACUGAAAUUCGGGUAGAAGGUCGUAGACAUA |  |  | 24.3 nM | 15 nM |
| GUAGCAUACCGAGGAUAUUCUUACCGGAAACGGACAUGAGGAUCACCCAUGUGGCGAAAGCCUUUGGAGAAGGCGGAAUGCUAC | 12.4 nM | 12.4 nM |  |  |
| CGGAGGUCAGGAUAUGCAUGGCGGGACUUGCGUCGUGGCGUGCAGAAGGGACAUGAGGAUCACCCAUGUGGAGA |  |  | 83.2 nM | 259 nM |
| GCUAUCGGGUGAGGAUAUAUGAUUGUGAUUAAAAUAGAAGGCAUCUCAGAAGACAUGAGGAUCACCCAUGUAGUUAAGAUGGCC | 14.6 nM | 11.4 nM |  |  |
| GGAUUACAUGAGGAUCACCCAUGUGAGGAUAUCGAUGUCCCUUGGCGCGUGCGGGACUCGAGAAGGCACUUGGA |  |  | 47.8 nM | 248 nM |
| CGGUCGAUAUCAGGAUAUCGUUUAAUUACAUGAGGAUCACCCAUGUUGACAAGGAAUAUAACUUGCGAGAAGGGAUUACGAUCG | 9.33 nM | 6.47 nM |  |  |
| AGCGAACAGGCUAACAUGAGGAUCACCCAUGUGGACUCAUGGUAGGAUAUCGGGAAGGAGGAAACCGAGAAGGGCCGGUGAGCA | 69.8 nM | 80.9 nM |  |  |
| UCCUUGUCCUGAGGAUAUCCGCGGUUCCCAAAAGGAGAAGGCAGGACAUGAGGAUCACCCAUGUACCCAGAAAACGUGCAGAUU |  |  | 9.95 nM | 46.8 nM |
| GGACAGGACAGAGGAUAUACGUGCUAGAGAUACUAGCAAAAUUUCCUCACAUGAGGAUCACCCAUGUAGAAGGCUGUCCUAUCG |  |  | 7.39 nM | 123 nM |
| UUGGACGUCGUAGGAUAUGUAGGAUUCUCCUACAUGAGGAUCACCCAUGUUGACAUGGAGGACGGACAGAAGGACGGUGUCCAU | 14.1 nM | 5.64 nM |  |  |
| UGAUCAAAUGUCAGGAUAUGCUGUUGGAAACAACAGCAGAAGGGACAUGAGGAUCACCCAUGUCUUGUCGAUUU |  |  | 21.4 nM | 112 nM |
| AAUGUGUGUCGAGGAUAUAUAACAUGACAACAAACACAUACAUGAGGAUCACCCAUGUCCCAUGUAUAGAAGGCGAUGUGUGUG | 219 nM | 434 nM |  |  |
| UUCCUACAUGAGGAUCACCCAUGUCAGGAUAUCUCCUCACUGCGCUUGCGCAGUGAAUAGAGAAGGGACAGGCU |  |  | 14.9 nM | 19.3 nM |

| Sequence | apparent Kd [1] | apparent Kd [2] | apparent Kd [3] | apparent Kd [4] |
| --- | --- | --- | --- | --- |
| UUUUAACAUGAGGAUCACCCAUGUGAGGAUAUCGAAAUUUAUAUUAAUAUUAUUUUUUCGAGAAGGCACAUUUU |  |  | 124 nM | 155 nM |
| GCGCUUAUACAGAAGGCCAGAGACAUGAGGAUCACCCAUGUUAGAUGGUGGAGGAUAUGUGUUUUAUUACAGAUAGUUGAGCGC | 6.38 nM | 6.13 nM |  |  |
| UGUGUGUGGCAGGAUAUGCCGGUAGUAGGACGGGUAGAAGGGUCUACAUGAGGAUCACCCAUGUGGCCGGUUGG |  |  | 17.7 nM | 17.7 nM |
| AUAUUGUGAGGAUAUCAGGUGUGCUAGCGUACUGGUACAUCUGAGAAGGCACAUGAGGAUCACCCAUGUUUCUU |  |  | 15.6 nM | 39.6 nM |
| GUCAUCAUAUGAGGAUAUGACACCGAAACGGUGUCAGAAGGCAUGUCGAUAGACAUGAGGAUCACCCAUGUUUACAUGAUGACA | 84.3 nM | 19.7 nM |  |  |
| AUAAGCUCGUCAGGAUAUACAACACUGUGUAAGCAGUGUGGUAUGAUCACAUGAGGAUCACCCAUGUAGAAGGGACGAGCUUAU |  |  | 6.33 nM | 43.4 nM |
| AAUGUUUGAUUCCACUUAUACAUGAGGAUCACCCAUGUUAUCGAGGAUAUGCAUUAGAGUGUUUAGCAGAAGGCGAUGUAAUUU |  |  | 6.74 nM | 17.5 nM |
| AACAUGUGAGGAUAUUGAUUGGAGACGUGGAGACCGCUAAUUAAGAAGGUACAUGAGGAUCACCCAUGUCCCAU |  |  | 215 nM | 231 nM |
| GUAUUUAUAUAAGGAUAUAAGUCUAGGACAUGAGGAUCACCCAUGUGUGUCUUAGAAGGUAUAUAGGUAAUACUGUUACAGUAA | 86.1 nM | 23.6 nM |  |  |
| CUGACGCAAGCAGGAUAUCUACUGGCGAUGGUACAUGAGGAUCACCCAUGUAGAGAAGGGCUAAGUGGAAGGAUAAAAUAAAAG |  |  | 110 nM | 120 nM |
| GGAGUACAUGAGGAUCACCCAUGUUGGAACGAAGUAGGAUAUGUACAAUAUUAAAUAAAAACAGAAGGACUAAUAA | 62.4 nM | 39 nM |  |  |
| AUUACCAGAGGAUAUGCGAGGGUGUACCUCCCACAGCGAAAACAUGAGGAUCACCCAUGUAGAAGGCUGAACAU |  |  | 56.7 nM | 46.3 nM |
| CUGUUAUAGGUCCAGAAUUACAACAUGAGGAUCACCCAUGUGCAGGAUAUCGGGUUGAUAGGCGCCGAGAAGGGUAUAGUCACG |  |  | 75.8 nM | 70.8 nM |
| ACAUGGUAGUAGAAGGGUAUUACUUUAGAAUCAACCAUUAGUUUAUUUUAUACAGGAUAUGCUAACAUGAGGAUCACCCAUGUU |  |  | 10.4 nM | 8.25 nM |
| CAACCGUUGCAGAAGGUUAAAUAAUUUCUCAUCUUGUUUACAUGAGGAUCACCCAUGUAUUUGUUGAAGGAUAUGCAAGUGUUG |  |  | 8.58 nM | 8.21 nM |
| GUCAUGUGAGGAUAUGUAGCCACGAAAUCUUGUAGAGGCAGACAGAAGGCACAUGAGGAUCACCCAUGUGUUUU |  |  | 31.6 nM | 258 nM |
| GUAGUGUAUGUAGGAUAUGUGAAGCAAAGCUUCACAGAAGGACAUGAGGAUCACCCAUGUAUUGCAGUCUGCAAUCAGACUGCU |  |  | 43.4 nM | 152 nM |
| AAUUCACAUGAGGAUCACCCAUGUCAGGAUAUGGUUUCACGUGUUUCGGUGCGUGAGGCCAGAAGGGACAGCUA |  |  | 58.4 nM | 87 nM |
| UGAAAUCAUGUAGGAUAUGCAUGGCGAAGCUACGCAGAAGGACAUGAGGAUCACCCAUGUUCUAGCUACCGAGUACGGUGGCAA |  |  | 23.1 nM | 121 nM |
| UUAUUAUGUGUAGGAUAUGCAUAUUAUUAUUAUGCAGAAGGACAUGAGGAUCACCCAUGUAUAUUAUUAUUAUAUAUUAUAUGU |  |  | 21.1 nM | 44.2 nM |
| UCAAGUAUGUAGGAUAUCGAUGUCCUUGGACAUCGAGAAGGACGUACAUGAGGAUCACCCAUGUAACUUGCAUG |  |  | 219 nM | 278 nM |
| GCGUGGUUCUAGAAGGUGCUAGCGAUAAGCUAGCAAGGAUAUAGACAUGAGGAUCACCCAUGUCUAUGUGAAAUAGACACACGC |  |  | 4.75 nM | 4.62 nM |
| AGAGGACAUGAGGAUCACCCAUGUAAGGAUAUGCGGAGAGUUUGGAGAGGUCGGGUAGGCAGAAGGUACAGGAG |  |  | 65.1 nM | 91.7 nM |
| UUUUAACAUGAGGAUCACCCAUGUGAGGAUAUCGAAAUUUAUAUUAAUAUUUUUAUUACGAGAAGGCACAUUUU |  |  | 73.5 nM | 69.8 nM |
